Laboratory results from ChEMBL document CHEMBL3352012, “Synthesis and evaluation of novel podophyllotoxin derivatives as potential antitumor agents” (Eur J Med Chem, 2014).
The source made the active and inactive calls. The rule behind the calls is not given here.

Assays:
HeLa = assay: Cytotoxicity against human HeLa cells after 48 hrs by MTT assay; type: functional, cell-based
Procedure, shortened: (§1)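 Cells kept in RPMI-1640 with 10% FBS, 2 mmol/L glutamine, penicillin and streptomycin at 37 °C, 5% CO2. Seeded at 5 × 10³ cells/well and left 24 h to attach, then exposed to compounds or etoposide reference for 48 h. MTT (5 mg/mL) added for 4 h at 37 °C, supernatant removed, formazan dissolved in DMSO, absorbance read at 490 nm.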

K562 [1] = assay: Cytotoxicity against human K562 cells after 48 hrs by MTT assay; type: functional, cell-based; details: K562, 48 h; procedure, shortened: as §1
[2] = Cytotoxicity against human K562/A02 cells after 48 hrs by MTT assay; type: functional, cell-based; details: K562/A02, 48 h; procedure, shortened: as §1
K562 [3] = assay: Resistance index, ratio of IC50 for human K562/A02 cells to IC50 for human K562 cells; type: functional
[4] = Reduction in MDR1 mRNA expression in human K562/A02 cells at 6 uM incubated for 48 hrs by RT-PCR method; type: functional, cell-based
Procedure, shortened: (§2)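 K562 and K562/A02 cells seeded 1 × 10⁵/well in 10% FCS/RPMI-1640; compound added 24 h later, then cultured another 48 h. Total RNA extracted with Trizol, checked at 260/280 nm, reverse transcribed; MDR-1 (157 bp) and β-actin (540 bp) amplified, products run on agarose gel, stained, MDR-1 normalised to β-actin against untreated control.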

[5] = Reduction in MDR1 mRNA expression in human K562/A02 cells at 6 uM incubated for 48 hrs by RT-PCR method relative to untreated control; type: functional, cell-based; procedure, shortened: as §2

Row | Structure (SMILES) | IC50 (HeLa) [µM] | IC50 (K562 [1]) [µM] | IC50 [2] [µM] | Ratio IC50 (K562 [3]) | MDR1 mRNA reduction (qualitative) [4] | inhibition [5] [%]
1 | COc1cc([C@@H]2c3cc4c(cc3[C@@H](NCc3ccc(C)o3)[C@H]3COC(=O)[C@H]23)OCO4)cc(OC)c1O | 60.5 | 65.9 | > 1000 | 34.23 | – | –
2 | COc1cc([C@@H]2c3cc4c(cc3[C@@H](NCc3ccc([N+](=O)[O-])o3)[C@H]3COC(=O)[C@H]23)OCO4)cc(OC)c1O | 6.64 | 9.24 | 59.2 | 6.41 | – | –
3 | COc1cc([C@@H]2c3cc4c(cc3[C@@H](NCc3ccco3)[C@H]3COC(=O)[C@H]23)OCO4)cc(OC)c1OC | 1.53 | 5.78 | 10.9 | 1.89 | – | –
4 | CCN(CC)Cc1ccc(CN[C@@H]2c3cc4c(cc3[C@@H](c3cc(OC)c(OC)c(OC)c3)[C@H]3C(=O)OC[C@@H]32)OCO4)o1 | > 100 | > 100 | > 1000 | >100 | – | –
5 | COc1cc([C@@H]2c3cc4c(cc3[C@@H](NCc3ccc(CN5CCN(C)CC5)o3)[C@H]3COC(=O)[C@H]23)OCO4)cc(OC)c1OC | 15.3 | > 100 | > 1000 | >100 | – | –
6 | CCN(CC)Cc1ccc(CN[C@@H]2c3cc4c(cc3[C@@H](c3cc(OC)c(O)c(OC)c3)[C@H]3C(=O)OC[C@@H]32)OCO4)o1 | 6.38 | 8.25 | > 1000 | >100 | Active | 35
7 | COc1cc([C@@H]2c3cc4c(cc3[C@@H](NCc3ccc(CN5CCCC5)o3)[C@H]3COC(=O)[C@H]23)OCO4)cc(OC)c1O | 1.21 | 5.28 | 24.7 | 4.67 | Active | –
8 | COc1cc([C@@H]2c3cc4c(cc3[C@@H](NCc3ccc(C)o3)[C@H]3COC(=O)[C@H]23)OCO4)cc(OC)c1OC | 1.94 | 6.79 | 10.1 | 1.48 | – | –
9 | COc1cc([C@@H]2c3cc4c(cc3[C@@H](NCc3ccc(CN(C)C)o3)[C@H]3COC(=O)[C@H]23)OCO4)cc(OC)c1OC | 14.2 | 6.91 | 35.3 | 5.11 | – | –
